The source made the active and inactive calls. The rule behind the calls is not given here.
Assays:
[1] = target: T1, Nuclear factor erythroid 2-related factor 2 (Mus musculus) (UniProt Q60795); assay: Induction of Nrf2-dependent GCLM gene expression in mouse CATH.a cells at 2 uM after 6 hrs by RT-PCR analysis relative to control; assay type: cell-based
T1 sequence (whole entry): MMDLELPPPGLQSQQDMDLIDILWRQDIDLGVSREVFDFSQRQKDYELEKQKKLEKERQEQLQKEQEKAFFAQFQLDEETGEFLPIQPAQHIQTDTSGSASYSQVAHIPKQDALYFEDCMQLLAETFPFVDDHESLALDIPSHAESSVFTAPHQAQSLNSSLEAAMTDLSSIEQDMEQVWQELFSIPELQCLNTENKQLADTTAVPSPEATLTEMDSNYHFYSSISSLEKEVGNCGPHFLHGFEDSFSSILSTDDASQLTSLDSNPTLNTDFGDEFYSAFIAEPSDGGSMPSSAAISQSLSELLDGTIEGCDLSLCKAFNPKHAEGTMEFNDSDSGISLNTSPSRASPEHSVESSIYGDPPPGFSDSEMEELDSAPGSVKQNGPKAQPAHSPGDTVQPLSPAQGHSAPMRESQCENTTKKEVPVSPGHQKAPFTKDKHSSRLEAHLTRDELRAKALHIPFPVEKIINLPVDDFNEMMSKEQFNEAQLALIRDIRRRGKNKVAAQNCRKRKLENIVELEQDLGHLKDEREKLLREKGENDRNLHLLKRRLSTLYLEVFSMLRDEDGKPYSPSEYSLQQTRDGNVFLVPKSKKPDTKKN
Procedure, shortened: (§1)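 CATH.a cells grown in RPMI 1640 with 8% horse serum and 4% FBS, exposed to graded concentrations for 6 h. mRNA analysed by RT-PCR with gene-specific primers, products run on 1% agarose gel, band densitometry normalized to GAPDH. At least duplicate cultures; fold induction versus untreated control ± SEM.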

[2] = target: T1, Nuclear factor erythroid 2-related factor 2 (Mus musculus); assay: Activation of Nrf2 in mouse CATH.a cells assessed as increase in total Nrf2 protein level after 24 hrs by western blot analysis; assay type: cell-based
Procedure, shortened: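 CATH.a cells (RPMI 1640, 8% horse serum, 4% FBS, 37 °C, 5% CO2) exposed to various concentrations for 24 h. Whole-cell lysate in RIPA buffer with protease inhibitors, 10% SDS-PAGE, Nrf2 immunoblot, chemiluminescence, densitometry normalized to β-actin. At least duplicate cultures, averaged, fold of untreated control ± SEM.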

[3] = target: T1, Nuclear factor erythroid 2-related factor 2 (Mus musculus); assay: Induction of Nrf2 nuclear translocation in mouse CATH.a cells at 10 uM after 3 hrs by western blot analysis relative to control; assay type: cell-based
Procedure, shortened: (§2)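 Mouse DAergic CATH.a cells treated at various concentrations for 3 h. Nuclei isolated by hypotonic HEPES buffer/NP-40 lysis, then nuclear proteins extracted in 400 mM NaCl HEPES buffer. Nrf2 Western blot with lamin B as nuclear marker, chemiluminescent detection, densitometry. At least duplicate cultures, expressed as fold induction over untreated control ± SEM.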

[4] = target: T1, Nuclear factor erythroid 2-related factor 2 (Mus musculus); assay: Induction of Nrf2 nuclear translocation in mouse CATH.a cells after 3 hrs by western blot analysis; assay type: cell-based; procedure, shortened: as §2
[5] = target: T1, Nuclear factor erythroid 2-related factor 2 (Mus musculus); assay: Induction of Nrf2-dependent HO1 protein level in mouse BV-2 cells at 20 uM after 24 hrs by sandwich ELISA relative to control; assay type: cell-based
Procedure, shortened: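 Murine BV-2 microglia in DMEM/10% FBS, 2.0 × 10⁴ cells per well, treated at 20 μM for 24 h in triplicate. Lysates in NP-40 Tris buffer (pH 8.0) diluted tenfold; HO-1 measured by sandwich ELISA with HRP-streptavidin and Amplex Red fluorescence (ex 530/em 590 nm). Expressed as % of 0.04% DMSO vehicle control ± SEM; sulforaphane 5 μM as reference.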

[6] = Cytotoxicity against mouse CATH.a cells assessed as cell viability at 0.1 to 2 uM after 72 hrs by LDH activity assay; assay type: cell-based
Procedure, shortened: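 Seeded at 2.4 × 10⁴ CATH.a cells/well and exposed to the agent alone for 72 h. LDH in culture medium measured with 0.26 mM NADH, 2.87 mM pyruvate in 100 mM potassium phosphate pH 7.4; absorbance at 340 nm followed 5 min at 2 s intervals, room temperature. Duplicate cultures minimum; % untreated control ± SEM.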

[7] = system: Mus musculus; assay: Inhibition of motor deficits in MPTP-induced C57Bl/6 mouse parkinson's disease model assessed as number of successful steps taken on the apparatus at 10 mg/kg/day, po for 3 days administered first dose at 24 hrs prior to first injection of 4X 20 mg/kg, ip MPTP challenge by vertical grid test (reference value: 75.4 +/-6.2%); assay type: functional; set-up: scale not given: the % may be the effect or the level left
[8] = system: Mus musculus; assay: (§3) Inhibition of motor deficits in MPTP-induced C57Bl/6 mouse parkinson's disease model assessed as time taken to climb down at 10 mg/kg/day, po for 3 days administered first dose at 24 hrs prior to first injection of 4X 20 mg/kg, ip MPTP challenge by vertical grid test (reference value: 22.4 +/-3.9 s); assay type: functional
[9] = system: Mus musculus; assay: as §3, with “turn around” for “climb down”, “12.4 +/-1.8” for “22.4 +/-3.9”; assay type: functional
[10] = system: Mus musculus; assay: Inhibition of motor deficits in MPTP-induced C57Bl/6 mouse parkinson's disease model assessed as improvement in postural balance at 10 mg/kg/day, po for 3 days administered first dose at 24 hrs prior to first injection of 4X 20 mg/kg, ip MPTP challenge measured 6 days after last MPTP injection by hind-limb test; assay type: functional, organism-based
Procedure, shortened: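 C57Bl/6 males (n = 10/group), 10 mg/kg/day po for 3 days in N-methyl-2-pyrrolidone/20% Tween 80 saline. MPTP 4 × 20 mg/kg ip at 2 h intervals, begun 24 h after first dose. Six days after last MPTP injection, mice suspended by tail and hindlimb position scored 0−4. Mean ± SEM.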

[11] = target: T1, Nuclear factor erythroid 2-related factor 2 (Mus musculus); assay: Induction of Nrf2-dependent HO1 protein expression in mouse CATH.a cells at 0.1 uM after 24 hrs by western blot analysis; assay type: cell-based
Procedure, shortened: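 Cells (CATH.a) exposed to graded concentrations for 24 h, lysed in RIPA buffer with protease inhibitors. Equal protein separated on 10% SDS gel, blotted; primary antibodies overnight at 4 °C, HRP secondary, chemiluminescence. Densitometry normalized to β-actin. At least duplicate cultures, fold of untreated control ± SEM.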

[12] = species: Mus musculus; assay: Neuroprotection against BH4-induced mouse CATH.a cell death assessed as cell viability at >0.1 uM treated for 20 hrs prior to BH4 challenge for 24 hrs by LDH activity assay; assay type: functional
Procedure, shortened: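 CATH.a cells at 2.4 × 10⁴/well given graded concentrations for 20 h, then 200 μM BH4 for an additional 24 h. Medium LDH activity from NADH oxidation with pyruvate, pH 7.4, read at 340 nm over 5 min. At least duplicate cultures, % untreated control ± SEM, compared against BH4-treated group.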

[13] = target: T1, Nuclear factor erythroid 2-related factor 2 (Mus musculus); assay: Induction of Nrf2-dependent GCLC gene expression in mouse CATH.a cells at 10 uM after 6 hrs by RT-PCR analysis relative to control; assay type: cell-based; procedure, shortened: as §1

Structure (SMILES): COc1ccccc1S(=O)(=O)/C=C/c1ccccc1Cl
- fold change (FC) [1]: 1.43
- Activity [2]: Dose-dependent effect
- fold change (FC) [3]: 3.5
- Activity [4]: Dose-dependent effect
- fold change (FC) [5]: 3.8
- Activity [6]: Non-toxic
- Activity [7]: 96.9%
- Time [8]: 6.3 s
- Time [9]: 4 s
- inhibition [10]: Active
- Activity [11]: inactive
- Activity [12]: Active
- fold change (FC) [13]: 2.64
